# Where a SMILES comes first, the peptide text is derived from it.
# B1: Arf GAP3: Arf GAP that functions with the coat protein coatomer (protein, UniProt Q9NP61 1-516, looked up)
# ADP-ribosylation factor …: MGDPSKQDILTIFKRLRSVPTNKVCFDCGAKNPSWASITYGVFLCIDCSGSHRSLGVHLSFIRSTELDSNWSWFQLRCMQVGGNASASSFFHQHGCSTNDTNAKYNSRAAQLYREKIKSLASQATRKHGTDLWLDSCVVPPLSPPPKEEDFFASHVSPEVSDTAWASAIAEPSSLTSRPVETTLENNEGGQEQGPSVEGLNVPTKATLEVSSIIKKKPNQAKKGLGAKKGSLGAQKLANTCFNEIEKQAQAADKMKEQEDLAKVVSKEESIVSSLRLAYKDLEIQMKKDEKMNISGKKNVDSDRLGMGFGNCRSVISHSVTSDMQTIEQESPIMAKPRKKYNDDSDDSYFTSSSSYFDEPVELRSSSFSSWDDSSDSYWKKETSKDTETVLKTTGYSDRPTARRKPDYEPVENTDEAQKKFGNVKAISSDMYFGRQSQADYETRARLERLSASSSISSADLFEEPRKQPAGNYSLSSVLPNAPDMAQFKQGVRSVAGKLSVFANGVVTSIQDRYGS
# Experiments:
# Arf GAP2 [1] = biological target: T1, Arf GAP2 (Homo sapiens, UniProt Q8N6H7); assay: Cargo peptide titration in coatomer-dependent GAP assay; assay type: biochemical; details: for effect of peptide on Arf GAP2 activity: LUVs PI4P 0.03 μm, 3 min 30 °C
# T1 sequence (Q8N6H7 whole entry): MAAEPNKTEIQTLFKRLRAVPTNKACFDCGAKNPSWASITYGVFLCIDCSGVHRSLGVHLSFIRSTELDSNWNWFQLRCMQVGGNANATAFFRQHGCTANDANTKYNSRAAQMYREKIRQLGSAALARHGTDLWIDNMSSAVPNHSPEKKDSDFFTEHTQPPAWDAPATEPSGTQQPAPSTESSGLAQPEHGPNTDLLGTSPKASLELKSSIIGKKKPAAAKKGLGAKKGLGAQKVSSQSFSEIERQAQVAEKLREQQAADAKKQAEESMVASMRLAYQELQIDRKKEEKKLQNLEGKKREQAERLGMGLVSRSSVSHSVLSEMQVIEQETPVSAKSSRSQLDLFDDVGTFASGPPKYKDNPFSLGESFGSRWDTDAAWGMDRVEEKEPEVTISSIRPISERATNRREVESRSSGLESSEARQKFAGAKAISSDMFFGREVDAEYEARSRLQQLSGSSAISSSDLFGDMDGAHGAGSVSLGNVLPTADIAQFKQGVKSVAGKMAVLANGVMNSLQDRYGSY
# Summary of the method: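 Arf GAP2 [1–521]-His6 (E. coli, refolded from inclusion bodies) at 11.4 nM, with 124 nM rat-liver coatomer. Substrate was 0.6 μM [α32P]GTP•myrArf1 on PI4P LUVs extruded through 0.03 μm pores. p23, p24 or p25 cytoplasmic-tail peptides (p25 also palmitoyl- or WRM-extended) were titrated in. Reactions ran 3 min at 30 °C. Palmitoyl-peptide data were fit to one-site binding with offset; duplicate experiments.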
# Arf GAP2 [2] = biological target: T1, Arf GAP2; assay: Time dependence; assay type: biochemical
# Arf GAP2 [3] = biological target: T1, Arf GAP2; assay: Saturation kinetics, tryptophan fluorescence based assay; assay type: biochemical; details: 25 μM peptide, 124 nM coatomer, LUVs 0.03 μm
# Summary of the method: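 myrArf1•GTP was titrated into reactions with 114 nM Arf GAP2 [1–521]-His6, 124 nM coatomer and PI4P LUVs (0.03 μm pores), with or without 25 μM p25 peptide. GTP→GDP conversion was followed by tryptophan fluorescence. Readings were corrected for time-dependent fluorescence change of Arf GAP2 ± coatomer. Initial rates were fit to Michaelis-Menten and Hill equations; kcat came from Vmax.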
# Arf GAP2 [4] = biological target: T1, Arf GAP2; assay: Saturation kinetics following [α^32P]GTP hydrolysis; assay type: biochemical; details: 25 μM peptide, 124 nM coatomer, LUVs 0.03 μm
# Summary of the method: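 Saturation kinetics used [α32P]GTP•Arf1, titrated into reactions with 10 nM Arf GAP2 [1–521]-His6 and 124 nM coatomer, with or without 25 μM p25 peptide. LUVs contained PI4P and were extruded through 0.03 μm pores. Reactions stopped after 3 min at 30 °C. Data were fit to Michaelis-Menten and Hill equations, with kcat calculated from Vmax; three experiments.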
# Arf GAP2 [5] = biological target: T1, Arf GAP2; assay: Coatomer titration in Arf GAP2 GAP assay; assay type: biochemical
# Summary of the method: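 Coatomer was titrated into reactions with 11.4 nM Arf GAP2 [1–521]-His6, 0.6 μM [α32P]GTP•myrArf1 and 25 μM p25 peptide. LUVs contained PI4P and were extruded through 1.0 or 0.03 μm pores. Reactions ran 3 min at 30 °C. Read-out was hydrolysis of Arf1-bound GTP.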
# Arf GAP2 [6] = assay: Effect of p25 on Arf GAP2 with and without coatomer; assay type: biochemical; details: 3 min 30°C
# Summary of the method: (§1)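 GAP enzyme was Arf GAP2 [1–521]-His6 or His10-[325–724]ASAP1. Mixtures held 0.6 μM [α32P]GTP•Arf1 on PI4P LUVs extruded through 0.03 μm pores, with or without 124 nM coatomer and 25 μM p25 peptide. Fraction of GTP hydrolysed in 3 min at 30 °C was measured.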
# Arf GAP1 = assay: Effect of p25 on Arf GAP1 with and without coatomer; assay type: biochemical; details: 25 μM p25, 28 nM Arf GAP1, 124 nM coatomer, 3 min 30°C
# ASAP1 = assay: Effect of coatomer and p25 on ASAP1 GAP activity; assay type: biochemical; details: 1 nM ASAP1, 3 min 30°C
# Summary of the method: as §1
# [7] = test system: [α^32P]GTP•Arf1 (myrArf1); assay: GAP assay: Arf GAP titration, hydrolysis of [α^32P]GTP bound to myrArf1; assay type: biochemical, Human; details: for C50 (amount of Arf GAP needed for 50% of maximum observed hydrolysis) / Maximum GTP Hydrolysis: 0.6 μM [α^32P]GTP•Arf1, 3 min, 30 °C, mean ± SD, three experiments
# Protein binding to LUVs = details: 1 μM Arf GAP2; 5 min, 30°C; Coomassie Blue; not shown
# Summary of the method: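 Sucrose-loaded LUVs (1 mM total lipid), extruded through 0.03 or 1 μm pores, were incubated with purified Arf GAP2 (1 μM) for 5 min at 30 °C. Vesicles were pelleted at 100,000 × g for 15 min at 4 °C. Bound protein was resolved by SDS-PAGE and stained with Coomassie Blue.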
# Arf GAP2 [8] = biological target: T1, Arf GAP2; details: tryptophan fluorescence assay; ref [33]; cited from earlier work
# coatomer = details: ref [18]; cited from earlier work
# Arf GAP2 [9] = biological target: T1, Arf GAP2; assay type: biochemical; details: for effect of phosphoinositide on Arf GAP2 activity: without coatomer
# [10] = 11.4 nM Arf GAP2, 124 nM coatomer
# [11] = LUVs 2.5% PI4P, 0.03 μm pores, 124 nM coatomer and 25 μM p25 where indicated
# [12] = LUVs 2.5% PI4P, 1.0 μm pores, 124 nM coatomer and 25 μM p25 where indicated
# [13] = LUVs 2.5% PIP2, 0.03 μm pores, 124 nM coatomer where indicated
# [14] = LUVs 2.5% PIP2, 1.0 μm pores, 124 nM coatomer where indicated
molecule,measurement,setting,value
CSCC[C@H](NC(=O)[C@H](CCCNC(=N)N)NC(=O)[C@@H](N)Cc1c[nH]c2ccccc12)C(=O)N[C@@H](CCCNC(=N)N)C(=O)N[C@@H](Cc1c[nH]cn1)C(=O)N[C@@H](CC(C)C)C(=O)N[C@@H](CCCCN)C(=O)N[C@@H](CO)C(=O)N[C@@H](Cc1ccccc1)C(=O)N[C@@H](Cc1ccccc1)C(=O)N[C@@H](CCC(=O)O)C(=O)N[C@@H](C)C(=O)N[C@@H](CCCCN)C(=O)N[C@@H](CCCCN)C(=O)N[C@@H](CC(C)C)C(=O)N[C@H](C(=O)O)C(C)C (H-WRMRHLKSFFEAKKLV-OH),effect of peptide on Arf GAP2 activity,Arf GAP2 [1]; [10],stimulated activity
CC[C@H](C)[C@H](NC(=O)[C@H](CC(C)C)NC(=O)[C@H](CCCCN)NC(=O)[C@H](CCCCN)NC(=O)[C@H](C)NC(=O)[C@H](CCCCN)NC(=O)[C@H](Cc1ccccc1)NC(=O)[C@H](Cc1ccccc1)NC(=O)[C@H](CCCNC(=N)N)NC(=O)[C@H](CCCNC(=N)N)NC(=O)[C@H](CC(C)C)NC(=O)[C@@H](N)Cc1ccc(O)cc1)C(=O)N[C@@H](CCC(=O)O)C(=O)O [p23] (H-YLRRFFKAKKLIE-OH; N-terminus and C-terminus assumed),effect of peptide on Arf GAP2 activity,Arf GAP2 [1]; [10],stimulated GAP activity
CC(C)C[C@H](NC(=O)[C@H](Cc1c[nH]cn1)NC(=O)[C@@H](N)CCCNC(=N)N)C(=O)N[C@@H](CCCCN)C(=O)N[C@@H](CO)C(=O)N[C@@H](Cc1ccccc1)C(=O)N[C@@H](Cc1ccccc1)C(=O)N[C@@H](CCC(=O)O)C(=O)N[C@@H](C)C(=O)N[C@@H](CCCCN)C(=O)N[C@@H](CCCCN)C(=O)N[C@@H](CC(C)C)C(=O)N[C@H](C(=O)O)C(C)C [p25] (H-RHLKSFFEAKKLV-OH; N-terminus and C-terminus assumed),effect of p25 on time dependence of hydrolysis,Arf GAP2 [2]; 25 μM p25 with coatomer,accelerated hydrolysis
same,effect of p25 on kcat,Arf GAP2 [3],increased the kcat of the reaction
same,effect of p25 on kcat,Arf GAP2 [4],increased the kcat of the reaction
same,EC50,Arf GAP2 [1],500 ± 200 nM
same,effect of peptide on Arf GAP2 activity,Arf GAP2 [1]; [10],stimulated GAP activity
same,peptide concentration above which the effect decreased,"Arf GAP2 [1]; concentrations greater than, 11.4 nM Arf GAP2, 124 nM coatomer",25 to 50 µM
same,effect of p25 on coatomer dependence of Arf GAP2 activity,"Arf GAP2 [5]; 25 μM p25, 11.4 nM Arf GAP2, 0.03 and 1.0 μm LUVs",increased the extent of hydrolysis
same,"coatomer concentration at peak activity, with p25","Arf GAP2 [5]; 25 μM p25 peptide, smaller LUVs, 11.4 nM Arf GAP2, 3 min, 30 °C",100 nM
same,coatomer concentration below which p25 effect was greatest,"Arf GAP2 [5]; smaller LUVs, 25 μM p25, 11.4 nM Arf GAP2",less than 250 nM
same,effect of p25 on Arf GAP2 with coatomer,"Arf GAP2 [6]; 25 μM p25, 11.4 nM Arf GAP2, 124 nM coatomer",increased the activity in the samples containing both Arf GAP2 and coatomer
same,Arf GAP2 activity without coatomer,"Arf GAP2 [6]; 25 μM p25, 11.4 nM Arf GAP2, no coatomer",No activity was detected in the absence of coatomer
same,effect of p25 on Arf GAP2 without coatomer,"Arf GAP2 [6]; 25 μM p25, 3.4 μM Arf GAP2, no coatomer",had no effect
same,effect of p25 on Arf GAP1,Arf GAP1,stimulated by p25 when coatomer was present
same,effect of p25 on ASAP1 with coatomer,"ASAP1; 25 μM p25, 124 nM coatomer",coatomer-dependent inhibition was increased by p25
same,effect of p25 on ASAP1 without coatomer,"ASAP1; 25 μM p25, no coatomer",no effect in the absence of coatomer
Arf GAP2: [1–521] Arf GAP2 His6 expressed in E. coli and purified from inclusion bodies,extent of hydrolysis at highest Arf GAP2 concentration,"[7]; 3.4 μM Arf GAP2, no coatomer, footnote 1",25% – 40
same,C50 (amount of Arf GAP needed for 50% of maximum observed hydrolysis),[7]; [11],> 500 nM
same,Maximum GTP Hydrolysis,[7]; [11],15 ± 1%
same,C50 (amount of Arf GAP needed for 50% of maximum observed hydrolysis),[7]; [12],> 500 nM
same,Maximum GTP Hydrolysis,[7]; [12],6.2 ± 1.2%
same,C50 (amount of Arf GAP needed for 50% of maximum observed hydrolysis),[7]; [13],> 500 nM
same,Maximum GTP Hydrolysis,[7]; [13],37 ± 5.2%
same,C50 (amount of Arf GAP needed for 50% of maximum observed hydrolysis),[7]; [14],> 500 nM
same,Maximum GTP Hydrolysis,[7]; [14],25 ± 2.0%
same,GAP activity compared to purified Arf GAP1,[7]; no coatomer,little activity compared to purified Arf GAP1
same,"first order rate constant, effect of vesicle size","Arf GAP2 [2]; 3.4 μM Arf GAP2, 0.6 μM myrArf1•GTP, no coatomer",three-fold greater on the smaller vesicles than on the larger vesicles
same,rate constant relative to kcat of Arf GAP1,"Arf GAP2 [2]; 3.4 μM Arf GAP2, no coatomer, kcat of Arf GAP1 from ref 22",less than 1/100
same,effect of vesicle size on Arf GAP2 binding to LUVs,Protein binding to LUVs,did not detect an effect of vesicle size
same,effect of coatomer and curvature on Arf GAP2,Arf GAP2 [8],stimulated by coatomer but was not affected by curvature
same,binding to coatomer relative to Arf GAP1,coatomer,bind coatomer more tightly than does Arf GAP1
"phosphatidylinositol 4,5-bisphosphate [PIP2]",effect of phosphoinositide on Arf GAP2 activity,Arf GAP2 [9],affected the extent of hydrolysis but not the C50
phosphatidylinositol 4-phosphate [PI4P],reduction of C50 by PI4P,Arf GAP2 [9]; 124 nM coatomer present,2 fold
same,effect of phosphoinositide on Arf GAP2 activity,Arf GAP2 [9],had no effect by itself
B1,binding to coatomer relative to Arf GAP1,coatomer,bind coatomer more tightly than does Arf GAP1
